From ChEMBL document CHEMBL1127548, “N-benzylnaltrindoles as long-acting delta-opioid receptor antagonists” (J Med Chem, 1994)

How the values were obtained:
[1] = target: Mu-type opioid receptor (Mus musculus) (UniProt P42866); test: Antagonist potency was determined using morphine in mu-opioid receptor by icv administration in mouse after 24 hr; ED50 ratio; format: functional, organism-based
Summary of the method: (§1)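 Mouse abdominal stretch antinociception assay. Antagonist was given icv at 5 nmol, with agonists tested 24 h later. DSLET and DPDPE were given icv; morphine and U50488 were given sc. ED50 ratio is agonist ED50 with antagonist divided by control ED50, with 95% confidence limits.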

[2] = target: Kappa-type opioid receptor (Mus musculus) (UniProt P33534); test: Antagonist potency was determined using U-50,488 in kappa-opioid receptor by icv administration in mouse after 24 hr; ED50 ratio; format: functional, organism-based; summary of the method: as §1
[3] = target: Opioid receptors; delta & kappa (Homo sapiens) (UniProt P41145+P41143); test: Selectivity ratio is the ratio between delta and kappa receptor; format: protein assay
Summary of the method: (§2)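 Selectivity ratio is the DADLE IC50 ratio divided by the morphine (δ/μ) or ethylketazocine (δ/κ) IC50 ratio. These IC50 ratios come from smooth muscle with 100 nM antagonist, 15 min. A value of 1 was used wherever an IC50 ratio was <1.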

[4] = target: Kappa-type opioid receptor (Cavia porcellus) (UniProt P41144); test: Antagonist potency was determined using ethylketazocine at kappa-opioid receptor in electrically stimulated guinea pig ileal longitudinal muscle (GPI); IC50 ratio; format: functional
Summary of the method: (§3)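 Electrically stimulated tissue: agonists were morphine (μ) and ethylketazocine (κ) in guinea pig ileal longitudinal muscle, and DADLE (δ) in mouse vas deferens. Antagonist at 100 nM was incubated 15 min. IC50 ratio is agonist IC50 with antagonist divided by control IC50 in the same preparation, n ≥ 3, ±SE.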

[5] = target: Delta-type opioid receptor (Mus musculus) (UniProt P32300); test: Antagonist potency was determined using […] in delta2-opioid receptor by icv administration in mouse after 24 hr; ED50 ratio; format: functional, organism-based; summary of the method: as §1
[6] = target: Mu-type opioid receptor (Cavia porcellus) (UniProt P97266); test: Antagonist potency using morphine at mu-opioid receptor in electrically stimulated guinea pig ileal longitudinal muscle (GPI); IC50 ratio; format: functional; summary of the method: as §3
[7] = target: Opioid receptors; mu & delta (Homo sapiens) (UniProt P41143+P35372); test: Selectivity ratio is the ratio between delta and mu receptor; format: protein assay; summary of the method: as §2
[8] = target: Delta-type opioid receptor (Mus musculus) (UniProt P32300); test: Antagonist potency was determined using DPDPE in delta1-opioid receptor by icv administration in mouse after 24 hr; ED50 ratio; format: functional, organism-based; summary of the method: as §1
[9] = target: Delta-type opioid receptor (Mus musculus) (UniProt P32300); test: Antagonist potency was determined using D-Ala2, D-Leu5 enkephalin28 (DADLE) at delta-opioid receptor in mouse vas deferens (MVD); IC50 ratio; format: functional; summary of the method: as §3

Chain of Opioid receptors; delta & kappa (Homo sapiens) (P41143 whole entry, looked up): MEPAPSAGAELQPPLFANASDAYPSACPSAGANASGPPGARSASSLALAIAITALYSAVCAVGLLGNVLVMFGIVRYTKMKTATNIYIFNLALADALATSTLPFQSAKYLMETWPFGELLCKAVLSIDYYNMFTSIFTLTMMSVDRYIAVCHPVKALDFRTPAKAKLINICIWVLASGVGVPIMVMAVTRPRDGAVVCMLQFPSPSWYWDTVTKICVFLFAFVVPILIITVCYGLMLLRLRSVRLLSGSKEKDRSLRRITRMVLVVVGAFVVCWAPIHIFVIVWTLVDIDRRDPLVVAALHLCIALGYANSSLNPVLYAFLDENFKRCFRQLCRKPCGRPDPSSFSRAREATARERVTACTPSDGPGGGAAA
Chain of Opioid receptors; delta & kappa (Homo sapiens) (P41145 whole entry, looked up): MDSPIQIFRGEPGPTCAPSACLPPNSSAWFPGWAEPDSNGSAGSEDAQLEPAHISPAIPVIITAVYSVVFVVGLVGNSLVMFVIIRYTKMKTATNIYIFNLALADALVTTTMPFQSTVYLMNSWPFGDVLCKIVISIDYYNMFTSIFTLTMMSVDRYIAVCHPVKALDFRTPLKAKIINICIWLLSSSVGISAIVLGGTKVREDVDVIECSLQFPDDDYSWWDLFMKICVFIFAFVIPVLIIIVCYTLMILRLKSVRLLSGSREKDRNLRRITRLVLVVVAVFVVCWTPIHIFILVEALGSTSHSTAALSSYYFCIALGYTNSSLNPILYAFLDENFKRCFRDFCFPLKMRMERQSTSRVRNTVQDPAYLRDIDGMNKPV
Chain of Kappa-type opioid receptor (Cavia porcellus) (P41144 whole entry): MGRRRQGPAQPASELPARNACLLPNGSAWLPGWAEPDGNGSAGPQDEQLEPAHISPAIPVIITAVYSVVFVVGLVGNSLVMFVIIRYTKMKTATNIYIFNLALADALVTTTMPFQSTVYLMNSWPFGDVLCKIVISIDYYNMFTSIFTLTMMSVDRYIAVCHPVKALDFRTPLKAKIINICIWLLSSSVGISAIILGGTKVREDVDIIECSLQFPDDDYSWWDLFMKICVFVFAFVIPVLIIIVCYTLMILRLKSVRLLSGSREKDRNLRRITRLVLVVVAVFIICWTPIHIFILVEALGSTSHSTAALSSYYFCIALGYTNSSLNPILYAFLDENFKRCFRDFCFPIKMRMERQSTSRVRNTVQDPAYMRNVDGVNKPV
Chain of Mu-type opioid receptor (Cavia porcellus) (P97266 whole entry): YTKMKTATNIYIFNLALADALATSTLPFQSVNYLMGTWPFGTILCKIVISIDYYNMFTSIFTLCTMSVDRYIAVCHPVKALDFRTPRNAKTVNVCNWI
Chain of Opioid receptors; mu & delta (Homo sapiens) (P35372 whole entry, looked up): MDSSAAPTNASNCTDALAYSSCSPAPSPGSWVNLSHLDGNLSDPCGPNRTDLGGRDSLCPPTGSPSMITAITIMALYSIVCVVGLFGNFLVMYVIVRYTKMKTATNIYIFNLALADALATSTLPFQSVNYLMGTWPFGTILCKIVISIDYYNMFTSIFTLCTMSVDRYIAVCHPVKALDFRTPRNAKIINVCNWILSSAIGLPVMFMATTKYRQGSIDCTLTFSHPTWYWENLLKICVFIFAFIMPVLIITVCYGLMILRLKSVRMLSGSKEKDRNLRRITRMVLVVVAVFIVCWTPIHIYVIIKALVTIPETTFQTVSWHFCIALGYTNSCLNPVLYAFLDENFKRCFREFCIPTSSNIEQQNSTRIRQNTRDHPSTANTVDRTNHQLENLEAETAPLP
Chain of Opioid receptors; mu & delta (Homo sapiens) (P41143 whole entry, looked up): as the sequence (P41143 whole entry, looked up) above
Chain of Delta-type opioid receptor (Mus musculus) (P32300 whole entry): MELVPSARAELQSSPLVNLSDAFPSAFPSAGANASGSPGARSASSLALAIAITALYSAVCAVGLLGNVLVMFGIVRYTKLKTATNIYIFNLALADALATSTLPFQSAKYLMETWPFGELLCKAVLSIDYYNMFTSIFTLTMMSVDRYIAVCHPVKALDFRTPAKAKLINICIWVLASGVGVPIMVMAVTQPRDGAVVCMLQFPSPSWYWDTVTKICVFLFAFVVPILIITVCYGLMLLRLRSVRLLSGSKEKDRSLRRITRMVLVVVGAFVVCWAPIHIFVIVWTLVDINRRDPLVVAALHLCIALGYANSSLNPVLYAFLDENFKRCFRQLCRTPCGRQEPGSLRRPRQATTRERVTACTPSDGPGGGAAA
Chain of Kappa-type opioid receptor (Mus musculus) (P33534 whole entry): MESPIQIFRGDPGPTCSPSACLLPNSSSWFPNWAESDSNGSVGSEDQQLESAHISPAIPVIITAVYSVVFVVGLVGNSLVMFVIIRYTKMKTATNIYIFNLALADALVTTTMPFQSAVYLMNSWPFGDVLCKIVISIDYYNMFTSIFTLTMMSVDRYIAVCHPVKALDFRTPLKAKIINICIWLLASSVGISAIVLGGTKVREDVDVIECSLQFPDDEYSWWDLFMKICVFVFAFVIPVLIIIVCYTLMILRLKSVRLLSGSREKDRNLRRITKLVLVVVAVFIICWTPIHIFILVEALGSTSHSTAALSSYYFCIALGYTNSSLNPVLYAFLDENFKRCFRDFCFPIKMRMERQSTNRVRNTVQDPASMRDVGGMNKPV
Chain of Mu-type opioid receptor (Mus musculus) (P42866 whole entry): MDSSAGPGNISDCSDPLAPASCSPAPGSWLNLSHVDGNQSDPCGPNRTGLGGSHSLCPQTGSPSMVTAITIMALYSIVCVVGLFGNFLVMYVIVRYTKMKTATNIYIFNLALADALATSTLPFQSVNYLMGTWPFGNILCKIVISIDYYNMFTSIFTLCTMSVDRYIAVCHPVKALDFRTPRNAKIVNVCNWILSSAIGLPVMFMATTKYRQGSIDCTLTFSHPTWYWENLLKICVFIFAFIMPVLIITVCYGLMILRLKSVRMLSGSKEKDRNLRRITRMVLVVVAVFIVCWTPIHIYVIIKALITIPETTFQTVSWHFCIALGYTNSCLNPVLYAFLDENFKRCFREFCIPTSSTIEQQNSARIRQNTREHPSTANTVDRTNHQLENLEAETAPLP

SMILES: Oc1ccc2c3c1O[C@H]1c4c(c5ccccc5n4Cc4ccccc4)C[C@@]4(O)[C@@H](C2)N(CC2CC2)CC[C@]314
- Ratio [1]: 1.2
- Ratio [2]: 0.77
- Selectivity ratio [3]: 208
- Ratio [4]: 0.4
- Ratio [5]: 10
- Ratio [6]: 1.6
- Selectivity ratio [7]: 131
- Ratio [8]: 1.3
- Ratio [9]: 208

SMILES: Nc1ccccc1Cn1c2c(c3ccccc31)C[C@@]1(O)[C@H]3Cc4ccc(O)c5c4[C@@]1(CCN3CC1CC1)[C@H]2O5
- Selectivity ratio [3]: 120
- Ratio [4]: 0.9
- Ratio [6]: 1
- Selectivity ratio [7]: 120
- Ratio [9]: 120

SMILES: Oc1ccc2c3c1O[C@H]1c4[nH]c5ccccc5c4C[C@@]4(O)[C@@H](C2)N(CC2CC2)CC[C@]314
- Selectivity ratio [3]: 353
- Ratio [4]: 1.3
- Ratio [6]: 11.2
- Selectivity ratio [7]: 41
- Ratio [9]: 459

SMILES: O=[N+]([O-])c1cccc(Cn2c3c(c4ccccc42)C[C@@]2(O)[C@H]4Cc5ccc(O)c6c5[C@@]2(CCN4CC2CC2)[C@H]3O6)c1
- Selectivity ratio [3]: 112
- Ratio [4]: 0.6
- Ratio [6]: 0.9
- Selectivity ratio [7]: 112
- Ratio [9]: 112

SMILES: O=[N+]([O-])c1ccc(Cn2c3c(c4ccccc42)C[C@@]2(O)[C@H]4Cc5ccc(O)c6c5[C@@]2(CCN4CC2CC2)[C@H]3O6)cc1
- Selectivity ratio [3]: 38
- Ratio [4]: 0.4
- Ratio [6]: 0.5
- Selectivity ratio [7]: 38
- Ratio [9]: 38

SMILES: Nc1cccc(Cn2c3c(c4ccccc42)C[C@@]2(O)[C@H]4Cc5ccc(O)c6c5[C@@]2(CCN4CC2CC2)[C@H]3O6)c1
- Selectivity ratio [3]: 100
- Ratio [4]: 1.5
- Ratio [6]: 1.3
- Selectivity ratio [7]: 111
- Ratio [9]: 148

SMILES: Oc1ccc2c3c1O[C@H]1c4c(c5ccccc5n4Cc4c(F)c(F)c(F)c(F)c4F)C[C@@]4(O)[C@@H](C2)N(CC2CC2)CC[C@]314
- Selectivity ratio [3]: 52
- Ratio [4]: 0.7
- Ratio [6]: 1.4
- Selectivity ratio [7]: 37
- Ratio [9]: 52

SMILES: O=[N+]([O-])c1ccccc1Cn1c2c(c3ccccc31)C[C@@]1(O)[C@H]3Cc4ccc(O)c5c4[C@@]1(CCN3CC1CC1)[C@H]2O5
- Selectivity ratio [3]: 31
- Ratio [4]: 0.8
- Ratio [6]: 2.3
- Selectivity ratio [7]: 13
- Ratio [9]: 31

SMILES: Nc1ccc(Cn2c3c(c4ccccc42)C[C@@]2(O)[C@H]4Cc5ccc(O)c6c5[C@@]2(CCN4CC2CC2)[C@H]3O6)cc1
- Ratio [1]: 1.1
- Ratio [2]: 0.64
- Selectivity ratio [3]: 188
- Ratio [4]: 1.5
- Ratio [5]: 5.9
- Ratio [6]: 2.7
- Selectivity ratio [7]: 106
- Ratio [9]: 288
